# Test results reported in ChEMBL document CHEMBL5303300, “EUbOPEN Chemogenomics Library - Multiplex” (2023).
# Several values for one entry are separate records, joined by “and”; a condition that tells them apart may be missing. Identical values can stand only once.
# Key:
# Fibroblast = experiment: Multiplex assay against human fibroblast; format: toxicity, cell-based; conditions: number of replicates 2
# In short: (§1)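 Hoechst33342, BioTracker Green Microtubule Cytoskeleton Dye, MitoTracker Red and Annexin V Alexa Fluor 680 were added to live cells at seeding, and imaging on a CQ1 microscope at 37°C and 5% CO2 followed compound addition. Gating by CellPathfinder machine learning separated cells into Hoechst high-intensity objects or normal cells, then normal cells into healthy, pyknosed or fragmented nuclei, then pyknosed cells into mitotic or apoptotic. Per cents of healthy-nucleus cells are reported for the tubulin, mitochondrial-mass and membrane-permeability phenotypes.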
# U2OS = experiment: Multiplex assay against U2OS; format: toxicity, cell-based; conditions: human, number of replicates 2; in short: as §1
# [1] = 24 h, 1 µM, compound concentration 1 uM
# [2] = 24 h, 10 µM, compound concentration 10 uM
# [3] = 48 h, 1 µM, compound concentration 1 uM
# [4] = 48 h, 10 µM, compound concentration 10 uM
# [5] = 12 h, 1 µM, compound concentration 1 uM
# [6] = 12 h, 10 µM, compound concentration 10 uM
smiles,measurement,setting,value
N[C@@H]1c2cccnc2[C@H](OC(=O)N2CCC(n3c(=O)[nH]c4ncccc43)CC2)CC[C@H]1c1cccc(F)c1F [RIMEGEPANT],Population Tubulin-Different-Phenotype (%),Fibroblast; [1],22% and 15%
same,Total Cell Count,Fibroblast; [1],124 and 234
same,Population Apoptotic (%),Fibroblast; [2],47% and 64%
same,Population Fragmented Nuclei (%),Fibroblast; [2],12%
same,Population Healthy Nuclei (%),Fibroblast; [2],78% and 80%
same,Population Hoechst High Intensity Objects (%),Fibroblast; [2],0%
same,Population Membrane Permeable-Phenotype (%),Fibroblast; [2],7% and 6%
same,Population Mitochondria Different-Phenotype (%),Fibroblast; [2],3% and 5%
same,Population Mitotic Cells (%),Fibroblast; [2],52% and 35%
same,Population Normal (%),Fibroblast; [2],100% and 99%
same,Population Pyknosed Nuclei (%),Fibroblast; [2],9% and 7%
same,Population Tubulin-Different-Phenotype (%),Fibroblast; [2],50% and 36%
same,Total Cell Count,Fibroblast; [2],199 and 236
same,Population Apoptotic (%),Fibroblast; [3],65% and 48%
same,Population Fragmented Nuclei (%),Fibroblast; [3],8% and 21%
same,Population Healthy Nuclei (%),Fibroblast; [3],75% and 65%
same,Population Hoechst High Intensity Objects (%),Fibroblast; [3],0% and 1%
same,Population Membrane Permeable-Phenotype (%),Fibroblast; [3],4% and 2%
same,Population Mitochondria Different-Phenotype (%),Fibroblast; [3],1%
same,Population Mitotic Cells (%),Fibroblast; [3],35% and 51%
same,Population Normal (%),Fibroblast; [3],100% and 98%
same,Population Pyknosed Nuclei (%),Fibroblast; [3],16% and 12%
same,Population Tubulin-Different-Phenotype (%),Fibroblast; [3],6% and 10%
same,Total Cell Count,Fibroblast; [3],125 and 227
same,Population Apoptotic (%),Fibroblast; [4],77% and 47%
same,Population Fragmented Nuclei (%),Fibroblast; [4],14% and 13%
same,Population Healthy Nuclei (%),Fibroblast; [4],81% and 78%
same,Population Hoechst High Intensity Objects (%),Fibroblast; [4],0%
same,Population Membrane Permeable-Phenotype (%),Fibroblast; [4],1% and 5%
same,Population Mitochondria Different-Phenotype (%),Fibroblast; [4],1% and 0%
same,Population Mitotic Cells (%),Fibroblast; [4],22% and 52%
same,Population Normal (%),Fibroblast; [4],99% and 100%
same,Population Pyknosed Nuclei (%),Fibroblast; [4],4% and 7%
same,Population Tubulin-Different-Phenotype (%),Fibroblast; [4],37% and 16%
same,Total Cell Count,Fibroblast; [4],205 and 225
same,Population Apoptotic (%),U2OS; [5],40% and 54%
same,Population Fragmented Nuclei (%),U2OS; [5],11% and 5%
same,Population Healthy Nuclei (%),U2OS; [5],79% and 84%
same,Population Hoechst High Intensity Objects (%),U2OS; [5],0%
same,Population Membrane Permeable-Phenotype (%),U2OS; [5],0% and 4%
same,Population Mitochondria Different-Phenotype (%),U2OS; [5],0% and 1%
same,Population Mitotic Cells (%),U2OS; [5],60% and 45%
same,Population Normal (%),U2OS; [5],100%
same,Population Pyknosed Nuclei (%),U2OS; [5],9%
same,Population Tubulin-Different-Phenotype (%),U2OS; [5],90% and 65%
same,Population Apoptotic (%),U2OS; [6],60% and 51%
same,Population Fragmented Nuclei (%),U2OS; [6],0% and 5%
same,Population Healthy Nuclei (%),U2OS; [6],88% and 83%
same,Population Hoechst High Intensity Objects (%),U2OS; [6],0%
same,Population Membrane Permeable-Phenotype (%),U2OS; [6],0% and 8%
same,Population Mitochondria Different-Phenotype (%),U2OS; [6],8% and 11%
same,Population Mitotic Cells (%),U2OS; [6],40% and 48%
same,Population Normal (%),U2OS; [6],100%
same,Population Pyknosed Nuclei (%),U2OS; [6],11% and 10%
same,Population Tubulin-Different-Phenotype (%),U2OS; [6],37% and 34%
same,Population Apoptotic (%),U2OS; [1],50% and 57%
same,Population Fragmented Nuclei (%),U2OS; [1],7% and 3%
same,Population Healthy Nuclei (%),U2OS; [1],82% and 86%
same,Population Hoechst High Intensity Objects (%),U2OS; [1],0%
same,Population Membrane Permeable-Phenotype (%),U2OS; [1],2% and 4%
same,Population Mitochondria Different-Phenotype (%),U2OS; [1],0% and 2%
same,Population Mitotic Cells (%),U2OS; [1],50% and 42%
same,Population Normal (%),U2OS; [1],100%
same,Population Pyknosed Nuclei (%),U2OS; [1],10% and 9%
same,Population Tubulin-Different-Phenotype (%),U2OS; [1],87% and 71%
same,Population Apoptotic (%),U2OS; [2],66% and 76%
same,Population Fragmented Nuclei (%),U2OS; [2],8% and 3%
same,Population Healthy Nuclei (%),U2OS; [2],79% and 89%
same,Population Hoechst High Intensity Objects (%),U2OS; [2],0%
same,Population Membrane Permeable-Phenotype (%),U2OS; [2],0% and 6%
same,Population Mitochondria Different-Phenotype (%),U2OS; [2],10% and 16%
same,Population Mitotic Cells (%),U2OS; [2],33% and 24%
same,Population Normal (%),U2OS; [2],100%
same,Population Pyknosed Nuclei (%),U2OS; [2],12% and 6%
same,Population Tubulin-Different-Phenotype (%),U2OS; [2],28% and 27%
same,Population Apoptotic (%),U2OS; [3],61% and 62%
same,Population Fragmented Nuclei (%),U2OS; [3],8% and 3%
same,Population Healthy Nuclei (%),U2OS; [3],77% and 89%
same,Population Hoechst High Intensity Objects (%),U2OS; [3],0%
same,Population Membrane Permeable-Phenotype (%),U2OS; [3],1%
same,Population Mitochondria Different-Phenotype (%),U2OS; [3],2% and 1%
same,Population Mitotic Cells (%),U2OS; [3],38% and 37%
same,Population Normal (%),U2OS; [3],100%
same,Population Pyknosed Nuclei (%),U2OS; [3],14% and 7%
same,Population Tubulin-Different-Phenotype (%),U2OS; [3],94% and 84%
same,Population Apoptotic (%),U2OS; [4],53% and 70%
same,Population Fragmented Nuclei (%),U2OS; [4],3%
same,Population Healthy Nuclei (%),U2OS; [4],73% and 86%
same,Population Hoechst High Intensity Objects (%),U2OS; [4],0%
same,Population Membrane Permeable-Phenotype (%),U2OS; [4],4% and 3%
same,Population Mitochondria Different-Phenotype (%),U2OS; [4],2% and 9%
same,Population Mitotic Cells (%),U2OS; [4],46% and 29%
same,Population Normal (%),U2OS; [4],100%
same,Population Pyknosed Nuclei (%),U2OS; [4],22% and 9%
same,Population Tubulin-Different-Phenotype (%),U2OS; [4],30% and 33%
